# Assay results from different studies.
SMILES,organism,test,test system,setting,measurement,result
CNCCc1ccc(Oc2ccc(-c3noc(-c4ccc(O)cc4)n3)cc2)cc1.Cl,Enterococcus faecium,"microbial growth, broth dilution",,24 h,MIC,4 mg/L
N#Cc1ccc(/C=C/c2nc3ccccc3c(=O)n2-c2cccc(C(=O)NCc3cccnc3)c2)cc1,Enterococcus faecium,"microbial growth, broth dilution",NCTC7171,,MIC,> 128 mg/L
CNC(=O)c1cc(Oc2ccc(NC(=O)Nc3ccc(Cl)c(C(F)(F)F)c3)cc2)ccn1,Plasmodium berghei,"parasite growth, luciferase",human,liver stage,IC50,1.4 µM
N=C(N)c1ccc(OCCCCCOc2ccc(C(=N)N)cc2)cc1,Trypanosoma brucei,parasite growth,,,EC50,0.00124 µM
Cl.NCc1ccccc1Oc1ccc(-c2noc(-c3ccc(O)cc3)n2)cc1,Enterococcus faecium,"microbial growth, broth dilution",,24 h,MIC,8 mg/L
COc1cc(C=NNc2ncnc3c2cnn3-c2ccccc2)ccc1O,Trypanosoma brucei,parasite growth,,,EC50,1.58 µM
COc1ccc(-c2nn3ncccc3c2-c2ccnc(Nc3ccc4c(c3)OCCO4)n2)cc1,Plasmodium berghei,"parasite growth, luciferase",human,liver stage,IC50,3.5 µM
COc1cc(/C=N/Nc2ncnc3c2cnn3C(C)C)ccc1O,Trypanosoma brucei,parasite growth,,,EC50,1 µM
O=c1c2cnccc2nc(/C=C/c2ccc(F)cc2)n1-c1cccc(O)c1,Enterococcus faecium,"microbial growth, broth dilution",NCTC7171,,MIC,> 128 mg/L
CN(c1ccc(NC(=O)Nc2c(Cl)cccc2Cl)cc1)c1ccnc(Nc2cccc(CS(C)(=O)=O)c2)n1,Trypanosoma brucei,parasite growth,,,EC50,7.94 µM
COC(=O)Nc1cccc(-n2c(/C=C/c3ccc(C#N)cc3)nc3ccccc3c2=O)c1,Enterococcus faecium,"microbial growth, broth dilution",NCTC7171,,MIC,> 128 mg/L
Cl.Oc1ccc(-c2nc(-c3ccc(Oc4ccc5c(c4)CNCC5)cc3)no2)cc1,Enterococcus faecium,"microbial growth, broth dilution",,24 h,MIC,4 mg/L
O=C(Nc1ccccc1-c1ccc(F)c(F)c1)c1nccnc1C(F)(F)F,Alternaria brassicicola,microbial growth,,,EC50,0.057 mg/L
CC(=O)Nc1ccc(-c2nc(-c3ccc(Oc4ccccc4)cc3)no2)cc1,Enterococcus faecium,"microbial growth, broth dilution",,24 h,MIC,> 32 mg/L
CC(=O)OCC#Cc1ccc(/C=C/c2nc3ccccc3c(=O)n2-c2cccc(C(=O)O)c2)cc1,Enterococcus faecium,"microbial growth, broth dilution",NCTC7171,,MIC,> 128 mg/L
O=C(Nc1ccc(Oc2ccc3nc(NC(=O)c4ccco4)[nH]c3c2)cc1)Nc1cc(C(F)(F)F)ccc1F,Trypanosoma brucei,parasite growth,,,EC50,2.51 µM
CS(=O)(=O)Nc1cccc(-n2c(/C=C/c3ccc(F)cc3)nc3ccccc3c2=O)c1,Enterococcus faecium,"microbial growth, broth dilution",NCTC7171,,MIC,> 128 mg/L
CC(C)=Cc1cccc2c1C(=NNc1ccc(S(N)(=O)=O)cc1)C(=O)N2,Trypanosoma brucei,parasite growth,,,EC50,0.0316 µM
Cl.NCCc1ccccc1Oc1ccc(-c2noc(-c3ccc(O)cc3)n2)cc1,Enterococcus faecium,"microbial growth, broth dilution",,24 h,MIC,8 mg/L
C[C@@H]1[C@H](O)[C@@H](C)/C=C/C=C/C=C/C=C/C=C/C=C/C=C/[C@H](O[C@@H]2O[C@H](C)[C@@H](O)[C@H](N)[C@@H]2O)C[C@@H]2O[C@](O)(C[C@@H](O)C[C@@H](O)[C@H](O)CC[C@@H](O)C[C@@H](O)CC(=O)O[C@H]1C)C[C@H](O)[C@H]2C(=O)O,Candida albicans,microbial killing,ATCC90028,,MFC,1.35 µM
CCN(Cc1cnc2nc(N)nc(N)c2n1)c1ccc(C(=O)N2CCC(C(=O)OC)CC2)cc1,Trypanosoma brucei,"parasite growth, resazurin",,"10 µM, 72 h",inhibition,31%
CC(=O)Nc1cccc(-n2c(/C=C/c3ccc(F)cc3)nc3ccccc3c2=O)c1,Enterococcus faecium,"microbial growth, broth dilution",NCTC7171,,MIC,> 128 mg/L
COC(=O)c1ccc2c(c1)C(=Cc1cc(Br)c(O)c(Br)c1)C(=O)N2,Plasmodium berghei,"parasite growth, luciferase",human,liver stage,IC50,6.7 µM
C#CCCCCCCCCCCCC(O)CC(O)CO (stereo not drawn),Mycobacterium intracellulare,"microbial growth, resazurin",ATCC23068,,IC50,> 200 mg/L
C[C@@H]1[C@H](O)[C@@H](C)/C=C/C=C/C=C/C=C/C=C/C=C/C=C/[C@H](O[C@@H]2O[C@H](C)[C@@H](O)[C@H](N)[C@@H]2O)C[C@@H]2O[C@](O)(C[C@@H](O)C[C@@H](O)[C@H](O)CC[C@@H](O)C[C@@H](O)CC(=O)O[C@H]1C)C[C@H](O)[C@H]2C(=O)O,Candida albicans,microbial growth,ATCC90028,,IC50,0.32 mg/L
CC1=C(C(=O)Nc2ccc3[nH]ncc3c2)C(c2ccc(Cl)c(Cl)c2)CC(=O)N1 (stereo not drawn),Trypanosoma brucei,parasite growth,,,EC50,25.1 µM
CCCCCCCCCCCCCC(O)CC(O)CO (stereo not drawn),Mycobacterium intracellulare,"microbial growth, resazurin",ATCC23068,,IC50,> 200 mg/L
CC1=C(C(=O)Nc2ccc3[nH]ncc3c2)C(c2ccc3ccccc3c2)CC(=O)N1 (stereo not drawn),Trypanosoma brucei,parasite growth,,,EC50,3.98 µM
C=CCCCCCCCCCCCC(O)CC(O)CO (stereo not drawn),Candida albicans,"microbial growth, broth dilution",ATCC90028,,IC50,> 200 mg/L
CCCCCCCCCC(=O)N[C@@H](Cc1c[nH]c2ccccc12)C(=O)N[C@H](CC(N)=O)C(=O)N[C@@H](CC(=O)O)C(=O)N[C@@H]1C(=O)NCC(=O)N[C@@H](CCCN)C(=O)N[C@@H](CC(=O)O)C(=O)N[C@H](C)C(=O)N[C@@H](CC(=O)O)C(=O)NCC(=O)N[C@H](CO)C(=O)N[C@@H]([C@H](C)CC(=O)O)C(=O)N[C@@H](CC(=O)c2ccccc2N)C(=O)O[C@@H]1C,Enterococcus faecium,"microbial growth, broth dilution",,24 h,MIC,2 mg/L
O=C(O)c1cn(C2CC2)c2cc(N3CCNCC3)c(F)cc2c1=O,Mycobacterium intracellulare,"microbial growth, resazurin",ATCC23068,,IC50,0.48 mg/L
O=C(O)c1cn(C2CC2)c2cc(N3CCNCC3)c(F)cc2c1=O,Mycobacterium intracellulare,microbial growth,ATCC23068,,IC50,0.69 µM
CS(=O)(=O)c1ccc(/C=C/c2nc3ccccc3c(=O)n2-c2cccc(C(=O)O)c2)cc1,Enterococcus faecium,"microbial growth, broth dilution",NCTC7171,,MIC,> 128 mg/L
CS(=O)(=O)CCNCc1nc(-c2ccc3ncnc(Nc4ccc(OCc5cccc(C(F)(F)F)c5)cc4)c3c2)cs1,Trypanosoma brucei,parasite growth,,,EC50,3.16 µM
N#CCNC(=O)c1ccc(-c2ccnc(Nc3ccc(N4CCOCC4)cc3)n2)cc1,Plasmodium berghei,"parasite growth, luciferase",human,liver stage,IC50,0.55 µM
COc1ncccc1CNc1cccc(-n2c(/C=C/c3ccc(C#N)cc3)nc3ccccc3c2=O)c1,Enterococcus faecium,"microbial growth, broth dilution",NCTC7171,,MIC,> 128 mg/L
